pEC50, pKi: −log10 of the molar value.

The results in this text go back to ChEMBL document CHEMBL1126289, “Analogues of the muscarinic agent 2'-methylspiro[1-azabicyclo[2.2.2]octane-3,4'-[1,3]dioxolane]: synthesis and pharmacology” (J Med Chem, 1992).

The species entered for experiment [1] is Cavia porcellus. As to the kind of experiment: Maximum response relative to that elicited by carbachol in guinea pig ileum was determined. It counts as functional. In a few lines:
(§1)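 Longitudinal ileal muscle strips from male guinea pig were held in Krebs-Henseleit (pH 7.4, carbogen) at 37 °C under about 5 mN tension and recorded isometrically. Single agonist concentrations were added, with washout and rest between each. EC50 was read graphically. Emax was expressed as percent of the carbachol maximum. Low-efficacy agents were estimated from pooled curves of at least two experiments.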

Experiment [2] is filed under the species Cavia porcellus. In words: In vitro antagonistic activity on isolated guinea pig urinary bladder. In kind it is functional. In a few lines: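 Bladder smooth-muscle strips from male guinea pigs (~300 g) in Krebs-Henseleit, pH 7.4, carbogen-gassed, 37 °C, ~5 mN resting tension, stabilized ≥45 min; isometric tension recorded. A control cumulative carbachol curve was run, then washout and ≥15 min rest. A fixed test-compound concentration was incubated 60 min before a second carbachol curve. Carbachol EC50s were read graphically and dose ratios calculated to give KB; 2–8 experiments.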

Experiment [3] is filed under the species Cavia porcellus. As to the kind of experiment: In vitro agonistic activity on isolated guinea pig ileum. In kind it is functional. In a few lines: as §1
In experiment [4] the target is T1, Muscarinic acetylcholine receptor M3 (Cavia porcellus, UniProt Q8VH26). In words: Compound was evaluated for its binding affinity against muscarinic acetylcholine receptor M3 in guinea pig parotid gland using (-)-[3H]-QNB as radioligand. In kind it is tissue-based. In a few lines: (§2)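 Male guinea pig parotid gland homogenate was prepared in 50 mM Na/K phosphate pH 7.4 with 1 mM PMSF (protein ≤0.3 mg/mL). Triplicates were incubated with 2 nM (final) (−)-[3H]QNB at 25 °C for 210 min, with nonspecific binding defined by 10 µM atropine. Samples were separated by centrifugation and counted by scintillation. Ki came from graphical IC50 corrected by the Jacobs method, from 2–3 experiments.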

The target of experiment [5] is T1, Muscarinic acetylcholine receptor M3. As to the kind of experiment: Compound was evaluated for its binding affinity against Muscarinic acetylcholine receptor M3 in guinea pig parotid gland using (-)-[3H]-QNB as radioligand. It counts as tissue-based. The gist of the method:
as §2

The target is the same in experiment [6]. In words: Compound was evaluated for its binding affinity against muscarinic acetylcholine receptor M3 n guinea pig parotid gland using (-)-[3H]-QNB as radioligand. In kind it is tissue-based. The gist of the method:
as §2

T1 sequence (Q8VH26 whole entry): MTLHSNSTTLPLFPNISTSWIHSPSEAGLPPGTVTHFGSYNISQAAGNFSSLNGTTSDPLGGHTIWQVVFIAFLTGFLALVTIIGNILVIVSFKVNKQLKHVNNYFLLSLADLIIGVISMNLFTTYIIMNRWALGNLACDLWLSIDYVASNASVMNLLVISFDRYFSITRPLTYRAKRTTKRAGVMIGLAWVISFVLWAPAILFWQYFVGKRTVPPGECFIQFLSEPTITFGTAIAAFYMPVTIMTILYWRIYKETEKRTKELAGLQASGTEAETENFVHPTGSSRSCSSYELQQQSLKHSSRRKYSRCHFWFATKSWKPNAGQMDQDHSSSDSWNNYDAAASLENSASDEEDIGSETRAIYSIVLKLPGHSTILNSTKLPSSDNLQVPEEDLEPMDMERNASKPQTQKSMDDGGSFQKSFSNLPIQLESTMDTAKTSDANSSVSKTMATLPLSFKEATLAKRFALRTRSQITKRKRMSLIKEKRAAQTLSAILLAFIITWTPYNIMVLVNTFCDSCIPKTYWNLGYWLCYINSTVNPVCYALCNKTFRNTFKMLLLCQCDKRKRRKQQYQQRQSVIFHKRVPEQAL

For the compound `C[C@H]1OC[C@@]2(CN3CCC2CC3)O1`, the Emax in the experiment filed under Cavia porcellus [1] came to 91%. In the experiment filed under Cavia porcellus [2], this compound registered a Kb of 4.8 µM. In the experiment listed under Cavia porcellus [3], this compound gave a pEC50 of 5.22. Moreover, the pKi in experiment [4] is 4.82.

The compound `C[C@@H]1OC[C@@]2(CN3CCC2CC3)O1` showed an Emax in the experiment listed under Cavia porcellus [1] of 24%. Further, the Kb in the experiment filed under Cavia porcellus [2] was 13 µM. The same compound had a pEC50 in the experiment filed under Cavia porcellus [3] of 4.77. For the same compound, in experiment [4], the pKi was 4.60.

Compound `C[C@@H]1CC[C@@]2(CN3CCC2CC3)O1` registered an Emax in the experiment listed under Cavia porcellus [1] of 20%. The compound further returned a Kb in the experiment filed under Cavia porcellus [2] of 90 µM. For the same compound, in experiment [5], the pKi is 4.11. The same compound gave a pEC50 in the experiment listed under Cavia porcellus [3] of 4.52.

Take `C[C@H]1CC[C@@]2(CN3CCC2CC3)O1`: in the experiment listed under Cavia porcellus [1], the Emax amounted to 29%. In the experiment listed under Cavia porcellus [2], the Kb stood at 93 µM. In addition, the pEC50 in the experiment filed under Cavia porcellus [3] was 4.92. This compound showed a pKi in experiment [4] of 4.46.

In turn, `C[C@H]1C[C@@]2(CO1)CN1CCC2CC1` registered an Emax in the experiment filed under Cavia porcellus [1] of 25%. Besides, the Kb in the experiment listed under Cavia porcellus [2] came out at 30 µM. The same compound gave a pKi in experiment [5] of 4.59. The same compound showed a pEC50 in the experiment filed under Cavia porcellus [3] of 3.82.

In the experiment listed under Cavia porcellus [1], `C[N+](C)(C)CCOC(N)=O` [CARBACHOL] showed an Emax of 100%. The pEC50 in the experiment filed under Cavia porcellus [2] is 5.77; in the experiment filed under Cavia porcellus [3], 6.77.

With `C1OCC2(CN3CCC2CC3)O1` (stereo not given), the Emax in the experiment listed under Cavia porcellus [1] amounted to 45%. Also, the Kb in the experiment listed under Cavia porcellus [2] came out at 122 µM. The pEC50 in the experiment filed under Cavia porcellus [3] is 4.00. In experiment [4], this compound showed a pKi of 4.07.

Take `CC1(C)OCC2(CN3CCC2CC3)O1` (stereo not given): in the experiment filed under Cavia porcellus [1], the Emax amounted to 14%. This compound also had a pKi in experiment [6] of 4.41. Also, the Kb in the experiment listed under Cavia porcellus [2] is 41 µM. For the same compound, in the experiment listed under Cavia porcellus [3], the pEC50 was 4.66.

With `C[C@@H]1C[C@@]2(CO1)CN1CCC2CC1`, the Emax in the experiment listed under Cavia porcellus [1] worked out at 7%. In the experiment listed under Cavia porcellus [2], this compound came in with a Kb of 19 µM. Further, the pEC50 in the experiment listed under Cavia porcellus [3] is 4.92. This compound gave a pKi in experiment [4] of 4.48.
